Screening results from PubChem.
Sampled rows, rich in hits. Any-hit rate of the full collection: about 3.6%.
GRIN3A LBD mod: binders of NR3A ligand-binding domain, primary screen, biophysical, differential scanning fluorimetry, uHTS; NR3A LBD differential scanning fluorimetry, Tm shift; 0% = protein alone, 100% = glycine-bound protein; Glutamate receptor ionotropic, NMDA 3A (GRIN3A) ligand-binding domain; 340,000 compounds, 2.5% hits; Tm shift relative to glycine control, % at 25 µM;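 active = melting temperature shift of at least 10% of the positive control shift, at one fixed dose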
SENP1 inh: human SENP1 catalytic domain inhibitors, primary screen, biochemical, FRET, uHTS | Sentrin-specific protease 1 (Homo sapiens), Q9P0U3 | recombinant SENP1 catalytic domain, CyPet-SUMO1-YPet FRET cleavage | inhibition, % at 10 µM | 360,000 compounds, 0.21% hits | AID 624204, 2012;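 active = inhibition at least 30% at 10 µM, raw YFP signal under a set limit, fluorescence ratio 0.5 to 1.5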;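 note: 0% = enzyme with DMSO and 100% = no enzyme wells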
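Assay system – human recombinant His6-tagged SENP1 catalytic domain enzyme · Input – SENP1 enzyme, 20 pM final · Buffer or medium – Tris pH 8 buffer plus EDTA, NaCl, BME, BSA, NP40, catalase · Schedule – 50 min reaction at room temperature · Technique – FRET read of cyan and yellow fluorescence · Control set – no-enzyme wells low, DMSO-plus-enzyme wells high control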
UCH37 DUB inh: inhibitors of human UCH37 deubiquitinase, primary screen, biochemical, Ub-AMC cleavage, fluorescence; Ubiquitin carboxyl-terminal hydrolase isozyme L5 (Homo sapiens), Q9Y5K5; purified proteasome/UCH37; inhibition, % (no concentration beside the values); 330,000 compounds, 0.33% hits; AID 588478, 2011;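 active = mean inhibition over replicate wells above about 20%, limit read from the data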;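 note: 0% = compound-free wells with enzyme and 100% = wells lacking proteasome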
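Material: Human UCH37 enzyme supplied as purified proteasome complex | Schedule: 30 min compound-proteasome preincubation then 25 min substrate reaction, room temperature | Detection: AMC fluorescence from Ub-AMC cleavage, excitation 355 nm, emission 460 nm | Benchmarks: Wells without proteasome as full block, compound-free enzyme plus substrate as uninhibited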
ATG4B inhibitor: ATG4B protease inhibitors, primary screen, biochemical, fluorescence, uHTS; Cysteine protease ATG4B (Homo sapiens), Q9Y4P1; ATG4B cleavage of LC3-PLA2, NBD-HPC fluorescence, 1 h; inhibition, % at 8.33 µM; 340,000 compounds, 0.51% hits; AID 504462, 2011; in the data active = inhibition above about 40%
Target sequence (Q9Y4P1 whole entry, looked up): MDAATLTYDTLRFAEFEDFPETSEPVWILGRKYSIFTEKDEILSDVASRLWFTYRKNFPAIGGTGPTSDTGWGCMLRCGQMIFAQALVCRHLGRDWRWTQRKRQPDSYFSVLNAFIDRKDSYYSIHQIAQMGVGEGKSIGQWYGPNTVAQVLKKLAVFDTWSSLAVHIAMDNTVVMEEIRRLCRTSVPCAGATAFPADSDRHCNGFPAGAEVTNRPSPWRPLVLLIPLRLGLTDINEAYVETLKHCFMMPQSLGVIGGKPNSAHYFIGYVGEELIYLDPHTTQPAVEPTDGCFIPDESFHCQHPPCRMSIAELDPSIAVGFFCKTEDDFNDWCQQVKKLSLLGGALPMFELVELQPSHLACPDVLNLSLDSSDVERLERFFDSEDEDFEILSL
NadD inh: inhibitors of S. aureus NadD, primary screen, biochemical, colorimetric, uHTS; Nicotinate-nucleotide adenylyltransferase NadD (Staphylococcus aureus N315); purified NadD enzyme, colorimetric absorbance read-out; inhibition, % at 20 µM; 360,000 compounds, 0.78% hits; AID 602399, 2012; in the data active = inhibition above about 26%
An asterisk follows results filed as active; · = no result shown.

SMILES	GRIN3A LBD mod	SENP1 inh	UCH37 DUB inh	ATG4B inhibitor	NadD inh
Nc1ccc2c(c1)C(=O)c1ccc(Cl)cc1-2	3	-2	7	5	-1
CCOC(=O)c1cnc(SC)nc1Oc1cccc(NC(=O)c2cccc(Cl)c2Cl)c1	3	0	6	-3	7
COCc1cc(C=NNC(=O)c2ccc(Cl)cc2)ccc1OC	·	·	6	·	·
O=[N+]([O-])c1ccc(Cl)c(C=Nn2c(-c3ccncc3)n[nH]c2=S)c1	·	·	4	·	·
Cc1ccc(Nc2nc(COC(=O)COc3ccc(C=O)cc3)cs2)cc1	10*	-1	3	4	6
CCN1CCN(C2=C(NS(=O)(=O)c3ccc(NC(C)=O)cc3)C(=O)c3ccccc3C2=O)CC1	15*	-3	12	-2	4
CC(C)Cn1c(CN2C(=O)c3ccccc3C2=O)nc2ccccc2c1=O	20*	-4	1	-2	-4
C/C=C\C=C/C(=O)Nc1cccc(C2=NOC3(C2)C[C@@H](C(N)=O)N(C(=O)/C=C/C=C\C)C3)c1 (stereo partly drawn)	-2	-12	2	-2	31*
Clc1cccc(-c2ccc(C=Nn3cnnc3)o2)c1Cl	·	·	5	·	·
CCN(CC)S(=O)(=O)c1ccc2oc(C(=O)O)c(C)c2c1	13*	0	3	4	-5
O=C(NC(=S)Nc1ccc(O)cc1)c1ccccc1Cl	16*	2	3	-2	-10
Cc1ccccc1CSCC(=O)c1c(N)n(C)c(=O)n(C)c1=O	11*	1	6	0	1
O=C(NN=Cc1c(F)cccc1Cl)c1cc(C2CC2)[nH]n1	·	·	0	·	·
COc1ccc(C=NNC(=O)C(=O)N2CCCC2)cc1	·	·	3	·	·
O=C(NN=Cc1ccc(O)c(O)c1O)/C(=C/c1ccc([N+](=O)[O-])cc1)NC(=O)c1ccccc1	·	·	8	·	·
O=C(Nc1ccc(Oc2cccnc2)cc1)C1CCCCN1Cc1ccc(CO)o1 (stereo not drawn)	10*	-12	0	25	-3
COc1ccccc1CNC(=O)CC(C)=NNC(=O)Cc1ccccc1	·	·	0	·	·
C=CCc1ccccc1OCCn1ccnc1	-3	1	7	-1	-2
N#CC1=CN(Cc2ccccc2)C=C(C=NNc2ccccc2)C1	·	·	-10	·	·
CC1(C)CC(=O)CC(=O)C1=NNc1c(Cl)cc(Cl)cc1Cl	·	·	7	·	·
COc1ccc([N+](=O)[O-])cc1NC1CCCCC1	15*	15	6	7	-2
Cc1ccc2[nH]c(O)c(N=Nc3ccccc3[N+](=O)[O-])c2c1	1	2	·	2	-1
C=CCn1c(SCc2nc3ccccc3c(=O)[nH]2)nc2ccccc2c1=O	-1	-6	1	1	2
COc1cc2cc(NC(C)=O)cc(NCc3ccccc3)c2cc1OC	12*	-2	-36	-2	-2
Cc1ccc(/C(N)=N/OC(=O)c2ccc3ccccc3c2)cc1	27*	0	3	-8	3
SMILES	GRIN3A LBD mod	SENP1 inh	UCH37 DUB inh	ATG4B inhibitor	NadD inh
COC(=O)c1cc2occc2n1CC(=O)Nc1cc(OC)cc(OC)c1	11*	1	0	1	-2
COc1cc2nc(NC(=O)c3ccccc3)sc(=O)c2cc1OC	42*	0	-1	-8	-13
CS/C(N)=N/N=Cc1c(O)ccc2ccccc12	·	·	1	·	·
CCNC(=S)N(Cc1ccc2c(c1)OCO2)C1CC(=O)N(c2ccc(OC)cc2)C1=O (stereo not drawn)	26*	0	2	-8	2
N#CC(C#N)=C1C=C2C=C(N3CCCCCC3)CCC2CC1 (stereo not drawn)	-9	-25	4	-173	7
Cc1ccc(C(=O)c2nocc2C(=O)c2cccs2)cc1	16*	2	1	-4	-26
CCNC(=S)NN=C(C)c1ccc(Cl)s1	·	·	7	·	·
